≈ marks a conversion by molar mass, not a printed value.
Assays:
Format in all cases: functional
[1] = system: Mycobacterium tuberculosis; assay: Antitubercular activity against Mycobacterium tuberculosis H37Rv after 16 to 24 hrs by microplate alamar blue assay
Outline: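 DMSO stocks (12.8 mM) two-fold diluted in Middlebrook 7H12 medium (7H9 with casitone, palmitic acid, BSA, catalase); final concentrations 128 down to 0.5. H37Rv inoculum 2 × 10⁵ cfu/mL added, 37 °C for 7 days, then Tween 80 plus Alamar Blue, further 16–24 h. Fluorescence ex 530/em 590 nm; MIC = lowest concentration giving ≥90% fluorescence reduction versus replicate bacteria-only controls.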

Staphylococcus aureus = assay: Antibacterial activity against Staphylococcus aureus clinical isolate after 16 to 20 hrs by two fold agar dilution method
Outline: (§1)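 Two-fold dilutions of test compounds and reference antibiotics made in molten Mueller-Hinton agar held at 37 °C, final range […]; drug-free medium as control. Plates spot-inoculated with culture containing 10⁴ CFU/mL of each clinical isolate, incubated at 37 °C; MIC read as lowest inhibiting concentration.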

Escherichia coli = assay: Antibacterial activity against Escherichia coli clinical isolate after 16 to 20 hrs by two fold agar dilution method; outline: as §1
Streptococcus pneumoniae [2] = assay: Antibacterial activity against Streptococcus pneumoniae clinical isolate after 16 to 20 hrs by two fold agar dilution method; outline: as §1
Streptococcus pneumoniae [3] = assay: Antibacterial activity against pencillin-resistant Streptococcus pneumoniae after 16 to 20 hrs by two fold agar dilution method; outline: as §1

## CCOC(=O)c1sc(NC(=O)c2ccc(Cl)cc2Cl)nc1-c1ccc(OCc2c(Cl)cccc2Cl)cc1
[1]
  MIC: 25.4 µM (≈ 15.1 µg/mL)
Staphylococcus aureus
  MIC: > 128 µM
Escherichia coli
  MIC: > 128 µM
Streptococcus pneumoniae [2]
  MIC: > 128 µM
Streptococcus pneumoniae [3]
  MIC: > 128 µM

## CC1(C)S[C@@H]2[C@H](NC(=O)[C@H](N)c3ccccc3)C(=O)N2[C@H]1C(=O)O [AMPICILLIN]
Staphylococcus aureus
  MIC: 2.7 µM (≈ 0.943 µg/mL)
Escherichia coli
  MIC: 10.8 µM (≈ 3.77 µg/mL)
Streptococcus pneumoniae [2]
  MIC: 0.168 µM (≈ 0.0587 µg/mL)
Streptococcus pneumoniae [3]
  MIC: 10.8 µM (≈ 3.77 µg/mL)

## O=C(Nc1oc(-c2ccc(OCc3c(Cl)cccc3Cl)cc2)nc1C(=O)O)c1ccc(Cl)cc1
[1]
  MIC: > 128 µM

## CCOC(=O)c1sc(NC(=O)c2ccccc2)nc1-c1ccc(OCc2c(Cl)cccc2Cl)cc1
[1]
  MIC: 61.2 µM (≈ 32.3 µg/mL)
Staphylococcus aureus
  MIC: > 128 µM
Escherichia coli
  MIC: > 128 µM
Streptococcus pneumoniae [2]
  MIC: ≤ 0.119 µM
Streptococcus pneumoniae [3]
  MIC: > 128 µM

## O=C(Nc1c(C(=O)O)ncn1-c1ccc(OCc2c(Cl)cccc2Cl)cc1)c1ccc(Cl)cc1
[1]
  MIC: > 128 µM

## COc1c(N2C[C@@H]3CCCN[C@@H]3C2)c(F)cc2c(=O)c(C(=O)O)cn(C3CC3)c12 [MOXIFLOXACIN]
[1]
  MIC: 0.5 µM (≈ 0.201 µg/mL)

## CCOC(=O)c1nc(-c2ccc(OCc3c(Cl)cccc3Cl)cc2)oc1NC(=O)c1ccc(Cl)cc1
[1]
  MIC: > 128 µM

## NNC(=O)c1ccncc1 [ISONIAZID]
[1]
  MIC: 0.81 µM (≈ 0.111 µg/mL)

## GENTAMICIN
Staphylococcus aureus
  MIC: 6.9 µM
Escherichia coli
  MIC: 0.43 µM
Streptococcus pneumoniae [2]
  MIC: 6.9 µM
Streptococcus pneumoniae [3]
  MIC: 6.9 µM

## C=CC(=O)Nc1nc(-c2ccc(OCc3c(Cl)cccc3Cl)cc2)c(C(=O)OCC)s1
[1]
  MIC: 7.2 µM (≈ 3.44 µg/mL)
Staphylococcus aureus
  MIC: > 128 µM
Escherichia coli
  MIC: > 128 µM
Streptococcus pneumoniae [2]
  MIC: ≤ 0.131 µM
Streptococcus pneumoniae [3]
  MIC: > 128 µM

## CCCC(=O)Nc1nc(-c2ccc(OCc3c(Cl)cccc3Cl)cc2)c(C(=O)O)s1
[1]
  MIC: > 128 µM
Staphylococcus aureus
  MIC: > 128 µM
Escherichia coli
  MIC: > 128 µM
Streptococcus pneumoniae [2]
  MIC: ≤ 0.134 µM
Streptococcus pneumoniae [3]
  MIC: > 128 µM

## CCOC(=O)c1sc(NC(=O)c2ccc(Cl)cc2)nc1-c1ccc(OCc2c(Cl)cccc2Cl)cc1
[1]
  MIC: 1 µM (≈ 0.562 µg/mL)
Staphylococcus aureus
  MIC: > 128 µM
Escherichia coli
  MIC: > 128 µM
Streptococcus pneumoniae [2]
  MIC: 7.12 µM (≈ 4 µg/mL)
Streptococcus pneumoniae [3]
  MIC: > 128 µM

## O=C(Nc1nc(-c2ccc(OCc3c(Cl)cccc3Cl)cc2)c(C(=O)O)s1)c1ccc(Cl)cc1
[1]
  MIC: > 128 µM
Staphylococcus aureus
  MIC: > 128 µM
Escherichia coli
  MIC: > 128 µM
Streptococcus pneumoniae [2]
  MIC: ≤ 0.117 µM
Streptococcus pneumoniae [3]
  MIC: > 128 µM

## CCOC(=O)c1ncn(-c2ccc(OCc3c(Cl)cccc3Cl)cc2)c1NC(=O)c1ccc(Cl)cc1
[1]
  MIC: > 128 µM

## O=[N+]([O-])c1cn2c(n1)OC[C@@H](OCc1ccc(OC(F)(F)F)cc1)C2 [PRETOMANID]
[1]
  MIC: 0.44 µM (≈ 0.158 µg/mL)

## CCCC(=O)Nc1nc(-c2ccc(OCc3c(Cl)cccc3Cl)cc2)c(C(=O)OCC)s1
[1]
  MIC: 60.8 µM (≈ 30 µg/mL)
Staphylococcus aureus
  MIC: > 128 µM
Escherichia coli
  MIC: > 128 µM
Streptococcus pneumoniae [2]
  MIC: ≤ 0.127 µM
Streptococcus pneumoniae [3]
  MIC: > 128 µM

## O=C(Nc1nc(-c2ccc(OCc3c(Cl)cccc3Cl)cc2)c(C(=O)O)s1)c1ccc(Cl)cc1Cl
[1]
  MIC: 45.5 µM (≈ 25.9 µg/mL)
Staphylococcus aureus
  MIC: > 128 µM
Escherichia coli
  MIC: > 128 µM
Streptococcus pneumoniae [2]
  MIC: > 128 µM
Streptococcus pneumoniae [3]
  MIC: > 128 µM

## COc1ccc(C(=O)Nc2nc(-c3ccc(OCc4c(Cl)cccc4Cl)cc3)c(C(=O)O)s2)cc1
[1]
  MIC: > 128 µM
Staphylococcus aureus
  MIC: > 128 µM
Escherichia coli
  MIC: > 128 µM
Streptococcus pneumoniae [2]
  MIC: ≤ 0.118 µM
Streptococcus pneumoniae [3]
  MIC: > 128 µM

## O=C(Nc1nc(-c2ccc(OCc3c(Cl)cccc3Cl)cc2)c(C(=O)O)s1)c1ccccc1
[1]
  MIC: > 128 µM
Staphylococcus aureus
  MIC: > 128 µM
Escherichia coli
  MIC: > 128 µM
Streptococcus pneumoniae [2]
  MIC: ≤ 0.125 µM
Streptococcus pneumoniae [3]
  MIC: > 128 µM

## CCOC(=O)c1sc(NC(=O)c2ccc(OC)cc2)nc1-c1ccc(OCc2c(Cl)cccc2Cl)cc1
[1]
  MIC: 7.6 µM (≈ 4.24 µg/mL)
Staphylococcus aureus
  MIC: > 128 µM
Escherichia coli
  MIC: > 128 µM
Streptococcus pneumoniae [2]
  MIC: ≤ 0.112 µM
Streptococcus pneumoniae [3]
  MIC: > 128 µM
